Data as given in ChEMBL document CHEMBL3621177, “Modulation of the Interaction between a Peptide Ligand and a G Protein-Coupled Receptor by Halogen Atoms” (ACS Med Chem Lett, 2015).

Assays:
[1] = Displacement of [3H]diprenorphine from zebrafish mu opioid receptor expressed in HEK293 cell membranes by radioligand displacement assay; design: species or system Danio rerio
Summary of the method: (§1)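 Competition binding on membranes from stably transfected HEK293 cells expressing the zebrafish μ, δ1a or δ1b receptor. Cells were grown to 80% confluence, harvested and pelleted before membrane preparation. [3H]-diprenorphine served as radioligand. Nonspecific binding was defined with 10 μM naloxone. Data were fitted to a one-site displacement model.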

[2] = Displacement of [3H]diprenorphine from zebrafish delta1a opioid receptor expressed in HEK293 cell membranes by radioligand displacement assay; design: species or system Danio rerio; summary of the method: as §1
[3] = Displacement of [3H]diprenorphine from zebrafish delta1b opioid receptor expressed in HEK293 cell membranes by radioligand displacement assay; design: species or system Danio rerio; summary of the method: as §1
[4] = organism: Danio rerio; assay: Selectivity index, ratio of Ki for zebrafish delta1a opioid receptor to Ki for zebrafish mu opioid receptor

Compound	Ki [1]	Ki [2]	Ki [3]	Ratio Ki [4]
NC(=O)[C@H](Cc1ccc(Br)cc1)NC(=O)[C@H](Cc1c[nH]c2ccccc12)NC(=O)[C@@H]1CCCN1C(=O)[C@@H](N)Cc1ccc(O)cc1	135 nM	1900 nM	2680 nM	–
NC(=O)[C@H](Cc1ccc(F)cc1)NC(=O)[C@H](Cc1c[nH]c2ccccc12)NC(=O)[C@@H]1CCCN1C(=O)[C@@H](N)Cc1ccc(O)cc1	51.6 nM	5330 nM	4800 nM	–
CC(C)C[C@H](NC(=O)[C@H](Cc1ccc(Br)cc1)NC(=O)CNC(=O)CNC(=O)[C@@H](N)Cc1ccc(O)cc1)C(=O)O	287 nM	34.1 nM	27.6 nM	–
CC(C)C[C@H](NC(=O)[C@H](Cc1ccccc1Br)NC(=O)CNC(=O)CNC(=O)[C@@H](N)Cc1ccc(O)cc1)C(=O)O	1430 nM	24.2 nM	32.3 nM	–
CC(C)C[C@H](NC(=O)[C@H](Cc1ccc(Cl)cc1)NC(=O)CNC(=O)CNC(=O)[C@@H](N)Cc1ccc(O)cc1)C(=O)O	312 nM	44.5 nM	40.6 nM	–
CC(C)C[C@H](NC(=O)[C@H](Cc1ccc(I)cc1)NC(=O)CNC(=O)CNC(=O)[C@@H](N)Cc1ccc(O)cc1)C(=O)O	540 nM	44.6 nM	52.9 nM	–
NC(=O)[C@H](Cc1ccc(Cl)cc1)NC(=O)[C@H](Cc1c[nH]c2ccccc12)NC(=O)[C@@H]1CCCN1C(=O)[C@@H](N)Cc1ccc(O)cc1	71.9 nM	1700 nM	2330 nM	–
NC(=O)[C@H](Cc1ccc(I)cc1)NC(=O)[C@H](Cc1c[nH]c2ccccc12)NC(=O)[C@@H]1CCCN1C(=O)[C@@H](N)Cc1ccc(O)cc1	294 nM	1590 nM	1960 nM	–
CC(C)C[C@H](NC(=O)[C@H](Cc1ccccc1I)NC(=O)CNC(=O)CNC(=O)[C@@H](N)Cc1ccc(O)cc1)C(=O)O	401 nM	15.5 nM	28.5 nM	–
NC(=O)[C@H](Cc1ccccc1)NC(=O)[C@H](Cc1c[nH]c2ccccc12)NC(=O)[C@@H]1CCCN1C(=O)[C@@H](N)Cc1ccc(O)cc1 [ENDOMORPHIN-1]	32.8 nM	8470 nM	6200 nM	258
CC(C)C[C@H](NC(=O)[C@H](Cc1ccc(F)cc1)NC(=O)CNC(=O)CNC(=O)[C@@H](N)Cc1ccc(O)cc1)C(=O)O	210 nM	11.7 nM	10.6 nM	–
CC(C)C[C@H](NC(=O)[C@H](Cc1ccccc1Cl)NC(=O)CNC(=O)CNC(=O)[C@@H](N)Cc1ccc(O)cc1)C(=O)O	1210 nM	42.8 nM	57.2 nM	–
CC(C)C[C@H](NC(=O)[C@H](Cc1ccccc1F)NC(=O)CNC(=O)CNC(=O)[C@@H](N)Cc1ccc(O)cc1)C(=O)O	2230 nM	115 nM	91.1 nM	–
